ChEMBL document CHEMBL1828580, “Tertiary amides with a five-membered heteroaromatic ring as new probes for the translocator protein” (Eur J Med Chem, 2011)
Active and inactive are the calls of the source. The rule behind the calls is not given here.

Experiments:
Translocator protein = Translocator protein (Rattus norvegicus, UniProt P16257); experiment: Displacement of [3H]PK11195 from TSPO receptor in rat kidney membranes; format: cell membranes, Membrane
[1] = Antiproliferative activity against human U87MG cells assessed as cell viability at 1000 times Ki after 24 hrs by MTS assay relative to untreated control; format: functional, U-87MG ATCC
How it was run: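 U87MG cells grown in RPMI with 10% FBS, glutamine, antibiotics and non-essential amino acids at 37 °C. […] MTS colorimetric read-out, expressed as % of DMSO-treated control (100%). Triplicate wells, 3 experiments, mean ± SEM.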

Rattus norvegicus = organism: Rattus norvegicus; experiment: Displacement of [3H]Ro15-1788 from CBR in rat cerebral cortex at 10 uM; format: tissue-based
How it was run: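 Rat cerebral cortex membranes were washed free of endogenous GABA, then incubated with 0.4 nM [3H]Ro15-1788 for 90 min at 0 °C in 50 mM Tris-citrate pH 7.4. Compound was present at 10 μM and the result given as % inhibition of binding.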

U-87 MG [2] = experiment: Induction of mitochondrial membrane depolarization in human U87MG cells assessed as increase in JC-1 monomer formation at 30 times Ki after 12 to 48 hrs by flow cytometric analysis; format: functional, cell-based; settings: U-87MG ATCC
How it was run: (§1)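 U87MG cells were exposed to compound at 30 times Ki, or to DMSO control, for 12, 24 or 48 h, with CCCP as positive control in each experiment. Collected cells were stained with JC-1 for 30 min at room temperature in the dark, then analysed by flow cytometry: aggregates in FL2, monomers in FL1, gated on forward/side scatter. Read-out was % of cells in the lower-right (depolarized) quadrant; three independent experiments.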

U-87 MG [3] = experiment: Induction of mitochondrial membrane depolarization in human U87MG cells assessed as change in membrane potential at 30 times Ki after 48 hrs by flow cytometric analysis; format: functional, U-87MG ATCC; how it was run: as §1
U-87MG ATCC [4] = experiment: Antiproliferative activity against human U87MG cells assessed as reduction in cell viability at 30 times Ki after 24 hrs by trypan blue exclusion assay
U-87MG ATCC [5] = experiment: Antiproliferative activity against human U87MG cells assessed as reduction in cell viability at 30 times Ki after 48 hrs by trypan blue exclusion assay
U-87MG ATCC [6] = experiment: Antiproliferative activity against human U87MG cells assessed as reduction in cell viability at 30 times Ki after 72 hrs by trypan blue exclusion assay
U-87MG ATCC [7] = experiment: Antiproliferative activity against human U87MG cells assessed as reduction in cell viability at 150 times Ki after 24 hrs by trypan blue exclusion assay

Chain of Translocator protein (P16257 whole entry, looked up): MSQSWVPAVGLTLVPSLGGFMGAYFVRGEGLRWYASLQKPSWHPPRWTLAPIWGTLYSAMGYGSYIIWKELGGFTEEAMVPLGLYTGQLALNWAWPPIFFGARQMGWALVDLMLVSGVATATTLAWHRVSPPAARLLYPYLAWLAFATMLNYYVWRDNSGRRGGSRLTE

Structure (SMILES) | Ki (Translocator protein) | further results
CCCN(CCC)C(=O)Cc1coc(-c2ccc(C)cc2)n1 | 2200 nM | –
CCCCCCN(CCCCCC)C(=O)Cc1nc(-c2ccc(Cl)cc2)no1 | 3200 nM | –
CCCCCCN(CCCCCC)C(=O)c1cc(-c2ccc(C)cc2)no1 | 2700 nM | –
CCCCCN(CCCCC)C(=O)c1cc(-c2ccccc2)on1 | 382 nM | –
CCCCCN(CCCCC)C(=O)Cc1coc(-c2ccc(Cl)cc2)n1 | 45 nM | Activity [1]: 72.6%
CCCCCCN(CCCCCC)C(=O)c1cc(-c2ccccc2)on1 | 5800 nM | –
CCCCCN(CCCCC)C(=O)Cc1nc(-c2ccccc2)no1 | 133 nM | –
CCCCCCN(CCCCCC)C(=O)c1cc(-c2ccc(Cl)cc2)on1 | > 10000 nM | –
CCCCCCN(CCCCCC)C(=O)Cc1nc(-c2ccccc2)no1 | 1100 nM | –
CCCCCN(CCCCC)C(=O)Cc1cc(-c2ccccc2)no1 | 257 nM | –
CCCCN(CCCC)C(=O)Cc1nc(-c2ccc(Cl)cc2)no1 | 267 nM | –
CCCCCN(CCCCC)C(=O)Cc1coc(-c2ccc(F)cc2)n1 | 11 nM | Activity [1]: 98%
CCCCCCN(CCCCCC)C(=O)Cc1coc(-c2ccc(C)cc2)n1 | 877 nM | –
CCCCCN(CCCCC)C(=O)Cc1nc(-c2ccc(Cl)cc2)no1 | 152 nM | –
CCCCN(CCCC)C(=O)Cc1coc(-c2ccc(C)cc2)n1 | 487 nM | –
CCCCCN(CCCCC)C(=O)Cc1cc(-c2ccccc2)on1 | 51 nM | Activity [1]: 24.8%

Structure (SMILES) | Ki (Translocator protein) | further results
CCCCN(CCCC)C(=O)C(=O)c1c(-c2ccc(Cl)cc2)[nH]c2ccc(Cl)cc12 | – | Activity [1]: 76%
CCCCN(CCCC)C(=O)c1cc(-c2ccccc2)no1 | 651 nM | –
CCCCN(C)C(=O)c1nc(-c2ccccc2)no1 | > 10000 nM | –
CCCN(CCC)C(=O)Cc1nc(-c2ccc(Cl)cc2)no1 | 3400 nM | –
CCCN(CCC)C(=O)c1cc(-c2ccccc2)no1 | > 10000 nM | –
CCCN(CCC)C(=O)Cc1nc(-c2ccccc2)no1 | 4340 nM | –
CCCCCN(CCCCC)C(=O)c1nc(-c2ccccc2)no1 | 914 nM | –
CCCCCCN(CCCCCC)C(=O)Cc1coc(-c2ccc(F)cc2)n1 | 157 nM | –
CCCCN(CCCC)C(=O)Cc1nc(-c2ccccc2)no1 | 489 nM | –
CCCN(CCC)C(=O)c1cc(-c2ccc(Cl)cc2)on1 | > 10000 nM | –
CCCCCN(CCCCC)C(=O)Cc1coc(-c2ccccc2)n1 | 32 nM | inhibition (Rattus norvegicus): < 25%; Activity [1]: 9.3%; Activity (U-87 MG [2]): Active; Activity (U-87 MG [3]): 24%; Activity (U-87MG ATCC [4]): Active; Activity (U-87MG ATCC [5]): Active; Activity (U-87MG ATCC [6]): Active; Activity (U-87MG ATCC [7]): Active
CCCCN(CCCC)C(=O)c1coc(-c2ccccc2)n1 | 3460 nM | –
CCCCCN(CCCCC)C(=O)Cc1coc(-c2ccc(C)cc2)n1 | 68 nM | Activity [1]: 5.3%
CCCN(CCC)C(=O)Cc1coc(-c2ccc(F)cc2)n1 | 1630 nM | –
CCCCCCN(CCCCCC)C(=O)c1nc(-c2ccccc2)no1 | 4190 nM | –

Now from value to molecule, other results behind:

Ki (Translocator protein) | Structure (SMILES) | further results
772 nM | CCCCN(CCCC)C(=O)c1nc(-c2ccccc2)no1 | –
> 10000 nM | CCN(CC)C(=O)c1nc(-c2ccccc2)no1 | –
> 10000 nM | CCCN(CCC)C(=O)c1nc(-c2ccccc2)no1 | –
88 nM | CCCCN(CCCC)C(=O)Cc1coc(-c2ccc(F)cc2)n1 | –
> 10000 nM | CCN(CC)C(=O)c1coc(-c2ccccc2)n1 | –
7000 nM | CCCCCCN(CCCCCC)C(=O)c1cc(-c2ccccc2)no1 | –
613 nM | CCCCCN(CCCCC)C(=O)c1coc(-c2ccccc2)n1 | –
151 nM | CCCCCCN(CCCCCC)C(=O)Cc1coc(-c2ccccc2)n1 | inhibition (Rattus norvegicus): < 25%
620 nM | CCCCN(CCCC)C(=O)c1cc(-c2ccccc2)on1 | –
> 10000 nM | CCCN(CCC)C(=O)c1cc(-c2ccccc2)on1 | –
942 nM | CCCN(CCC)C(=O)Cc1coc(-c2ccc(Cl)cc2)n1 | –
4870 nM | CCN(Cc1ccccc1)C(=O)c1nc(-c2ccccc2)no1 | –
> 10000 nM | CCCCN(C)C(=O)c1coc(-c2ccccc2)n1 | –
5490 nM | CCN(Cc1ccccc1)C(=O)c1coc(-c2ccccc2)n1 | –
704 nM | CCCCCCN(CCCCCC)C(=O)Cc1coc(-c2ccc(Cl)cc2)n1 | –
177 nM | CCCCN(CCCC)C(=O)Cc1coc(-c2ccc(Cl)cc2)n1 | –
4600 nM | CCCCCCN(CCCCCC)C(=O)c1coc(-c2ccccc2)n1 | –
> 10000 nM | CCCN(CCC)C(=O)c1coc(-c2ccccc2)n1 | –
346 nM | CCCCN(CCCC)C(=O)Cc1coc(-c2ccccc2)n1 | inhibition (Rattus norvegicus): < 25%
379 nM | CCCCCN(CCCCC)C(=O)c1cc(-c2ccccc2)no1 | –
1700 nM | CCCN(CCC)C(=O)Cc1coc(-c2ccccc2)n1 | inhibition (Rattus norvegicus): < 25%
